From PubChem
Env fusion inh: inhibitors of HIV-1 Env-driven cell-cell fusion, primary screen, HeLa-JRFL effector, CEM21 target cells, luciferase; inhibition, % at 12.3 µM; 360,000 compounds, 1.1% hits; AID 651610, 2012;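 active = mean replicate inhibition score of at least 50 and every replicate individually at or above 50; inconclusive = only one of the two criteria met; inactive = mean below 50 and not all replicates reaching 50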
PGC1a acetyl inh: inhibitors of PGC1a acetylation signal, primary screen, cell-based, U2OS, AlphaScreen, inhibitor mode; AlphaScreen anti-acetyl-lysine; with virally co-expressed GCN5 acetyltransferase; inhibition, % at 15.6 µM; 350,000 compounds, 0.17% hits; AID 651687, 2012;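 active = every replicate shows inhibition of at least 40%; inconclusive = mean inhibition at least 40% but some replicate below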
PAX8 inh HTS: inhibitors of PAX8-driven TPO luciferase reporter, primary screen, RMG-I cells, single concentration; SteadyGlo, 24 h; inhibition, % at 12.6 µM; 360,000 compounds, 1.2% hits; AID 652154, 2013;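 active = mean replicate inhibition at least 60% with every replicate also reaching 60%; inconclusive = only one of the two criteria is met; inactive = mean below 60% and not all replicates reaching 60%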;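 note: luciferase light reporting Pax8 driven TPO promoter activity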
FN deposit inh: inhibitors of fibronectin matrix deposition, primary screen, AH1F cells, Alexa488-fibronectin fluorescence, plate reader; AH1F fibroblasts, overnight; inhibition, % at 12.6 µM; 350,000 compounds, 0.086% hits; AID 743247, 2014;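 active = mean inhibition across replicates of 30% or more, regardless of how many single replicates reach that level; inconclusive = mean under 30% yet at least half of replicates reach 30%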
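test system = AH1F fibroblasts assembling fluorescent fibronectin matrix | quantity = 10000 AH1F cells per well | buffer or medium = DMEM plus 2% serum, read in PBS | doses = single dose, pinned | incubation = 1 h cell attachment, overnight exposure to compound and label | detection = fluorescence at 485 nm excitation, 525 nm emission | read-out basis = inhibition from reduced deposited-fibronectin fluorescence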
FGF22 binding: binders of human FGF22 protein, primary screen, FGF22 synaptogenesis inhibitor project, biophysical, thermal shift, single point | recombinant FGF22 thermal shift, SYPRO orange fluorescence; percent of sucrose octasulfate shift, DMSO zero | 340,000 compounds, 1.5% hits | Fibroblast growth factor 22 (Homo sapiens), Q9HCT0 | AID 651658, 2012 | activity (Tm shift, normalised), % at 9.99 µM;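 active = mean Tm shift, scaled 0 neutral to 100 positive control, at about 1.3% or above, every replicate too, limit read from the data; inconclusive = no clear call, values can overlap the other calls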
Target sequence (Q9HCT0 whole entry, looked up): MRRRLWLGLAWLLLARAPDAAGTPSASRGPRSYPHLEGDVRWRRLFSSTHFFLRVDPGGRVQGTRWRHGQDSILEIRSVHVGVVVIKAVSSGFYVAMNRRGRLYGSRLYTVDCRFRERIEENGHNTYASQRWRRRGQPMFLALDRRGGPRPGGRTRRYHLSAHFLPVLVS
EWS-Fli inh: EWS/Fli-driven NR0B1 reporter inhibitors, primary screen, A673 cells, NR0B1 luciferase, luminescence, MLPCN library; inhibition, % at 12.6 µM; viability-normalised; 350,000 compounds, 0.67% hits;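 active = mean inhibition of at least 50% after viability correction, with every replicate also passing that limit; inconclusive = mean reaches 50% but only one of two replicates passes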;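 note: firefly luciferase signal divided by Alamar Blue viability fluorescence both relative to DMSO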
Of the large screens only hits and unclear results are named; the others gave an inactive call; [ ] = dose if it differs, or a comment. Most compounds without a hit are left out; they make up all but 3.1% or so of the library.

COc1ccc(CN(C(=O)c2ccc(CN3CCOCC3)o2)C(C(=O)NCC2CCCO2)c2ccc(F)cc2)cc1 (stereo unspecified)	none
COCC(=O)N[C@H]1C=C[C@H](CC(=O)N2CCCCC2)O[C@@H]1CO	none
COc1ccc(CNC(=O)C[C@H]2C[C@@H]3c4cc(NC(=O)NC5CCCC5)ccc4O[C@@H]3[C@@H](CO)O2)cc1	none (no result: Env fusion inh, PAX8 inh HTS, FN deposit inh)
COc1cccc(NC(=O)c2ccc(CN3CCN(c4ccccc4)CC3)cc2)c1	Env fusion inh 62 (no result: PGC1a acetyl inh, PAX8 inh HTS, FN deposit inh, FGF22 binding, EWS-Fli inh)
NC(=O)N/N=C/c1ccccc1OC(=O)c1ccccc1Br	FGF22 binding 43
COc1ccc(OCC(=O)Nc2ccc(N3CCN(C(=O)c4ccccc4)CC3)c(Cl)c2)cc1	Env fusion inh 61.9 (no result: PGC1a acetyl inh, FN deposit inh, EWS-Fli inh)
C#CCN1CCc2onc(-c3ccccc3OC)c2C1=O	FGF22 binding 43.2 (no result: FN deposit inh)
O=C(CSc1nnc(Cc2cccs2)n1Cc1ccco1)Nc1ccc(Br)cc1	none (no result: Env fusion inh, PAX8 inh HTS, FN deposit inh, FGF22 binding, EWS-Fli inh)
CCn1c(SCC(=O)N2CCN(c3ccccc3)CC2)nnc1-c1c[nH]c2ccccc12	Env fusion inh 65
COc1ccc(NC(=O)Nc2ccc3c(c2)C(=O)N([C@@H](C)CO)C[C@@H](C)[C@H](CN(C)S(=O)(=O)c2ccc(F)cc2)OCCCC[C@@H](C)O3)cc1	none
CO[C@H]1CN(C)C(=O)c2cc(NC(=O)Nc3cccc(F)c3)ccc2OC[C@H](C)N(C(=O)C2CC2)C[C@@H]1C	none (no result: FGF22 binding)
CCC(=O)N(C)C[C@@H]1Oc2cc(C#CC(C)(C)O)ccc2S(=O)(=O)N([C@@H](C)CO)C[C@H]1C	none (no result: PAX8 inh HTS)
Cc1oc(-c2cc(F)ccc2F)nc1CN1CCN(C)C(=O)[C@@H]1C	FGF22 binding 42.9 (no result: PGC1a acetyl inh)
CC(=O)c1ccc(NC(=O)c2cnn3ccccc23)cc1	EWS-Fli inh 69 (no result: PGC1a acetyl inh)
CCCNC(=O)Nc1ccc2c(c1)C(=O)N(C)C[C@@H](OC)[C@@H](C)CN(C(=O)C1CCOCC1)[C@H](C)CO2	none (no result: Env fusion inh, FGF22 binding)
Cc1ccc(-c2nc3cc(NC(=O)C(C)C)ccc3o2)cc1	none (no result: Env fusion inh, PAX8 inh HTS, FN deposit inh, FGF22 binding, EWS-Fli inh)
CCc1cc(CN2CCOCC2)c(NC(=O)c2ccccc2)s1	FGF22 binding 43.2
COc1cc(Cl)c(C)cc1NC(=O)CCN1C(=O)NC(C)(C)C1=O	FGF22 binding 43.2 (no result: PAX8 inh HTS)
COc1ccc(NC(=O)N2CCCCN3[C@@H](CO)[C@@H](c4ccc(C5=CCCC5)cc4)[C@@H]3C2)cc1	PAX8 inh HTS 82 (no result: Env fusion inh, FN deposit inh)
O=[N+]([O-])c1cc2c(cc1CN1CCN(c3ccccc3F)CC1)OCO2	none
COc1c(OC(C)=O)ccc(/C=N\NC(=O)c2ccc(Br)cc2)c1[N+](=O)[O-]	FGF22 binding 45
C=CCn1c(COc2cccc(C)c2C)nnc1SCC(=O)N1CCN(c2ccccc2)CC1	Env fusion inh 64 (no result: PGC1a acetyl inh)
O=C(COC(=O)/C=C/c1ccccc1[N+](=O)[O-])Nc1ccc(S(=O)(=O)N2CCOCC2)cc1	FGF22 binding 43
CCCCCCCn1c(=N)n(CC(O)c2ccco2)c2ccccc21 (stereo unspecified)	FGF22 binding 44
COc1cccc(C(=O)Nc2ccc3[nH]c(=O)[nH]c3c2)c1OC	Env fusion inh 60
COc1ccc(NC(=O)CN2CCCCC2)cc1	none (no result: Env fusion inh, PAX8 inh HTS, FN deposit inh, FGF22 binding, EWS-Fli inh)
